Assay outcomes: PubChem, several laboratories
Most compounds without a hit are left out; they make up all but 3.9% or so of the library.
CHOP UPR activ = apoptotic UPR (CHOP) activation | CHO-CHOP luciferase reporter, luminescence; percent of tunicamycin response over DMSO baseline | AID 449763 | 330,000 compounds, 0.34% hits | activation, % at 10 µM;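 active means at 10 µM dose, activation of 40% or more, normalized to positive control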
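Material: CHO-CHOP cells, stable luciferase reporter of PERK-eIF2a-CHOP signalling; quantity: 500 reporter cells seeded per well; buffer or medium: F12 medium containing 10% fetal bovine serum; compound: one dose, 10 µM in 0.5% DMSO; incubation: 6 h compound treatment, 37 °C; measured by: Steady-Glo luciferase luminescence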
UPR XBP1 act = activators of adaptive arm of unfolded protein response (XBP1) | activation, % at 20 µM | 330,000 compounds, 0.33% hits | CHO-XBP1 luciferase reporter, IRE1-XBP1 UPR activation, luminescence; percent of tunicamycin response, DMSO as zero;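 active means versus positive control, 20 µM dose yields 30% or more activation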
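Test system: CHO-XBP1 luciferase reporter cells | Buffer or medium: Serum-containing F12 medium, 10% FBS | Schedule: 6 h compound exposure at 37 °C, 5% CO2 | Detection: Steady-Glo luciferase glow luminescence, 10 min after reagent addition | Read-out basis: Activation, % of tunicamycin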
697 NFkB inh = lowers PMA/ionomycin-induced NF-kB signal in 697 B cells; AID 435022; 330,000 compounds, 0.33% hits; 697 B-cell NF-kB luciferase reporter, 16 h; inhibition, % at 4 µM; in the data active means inhibition above about 35%
Gli-Sufu antag = blocks Gli-Sufu signaling in a luciferase reporter | Sufu-KO-LIGHT fibroblasts, Gli luciferase reporter luminescence | inhibition, % at 5 µM | 340,000 compounds, 0.74% hits;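 active means inhibition above about 55%, limit read from the data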
CHOP inhibitor = CHOP inhibition in unfolded protein response; CHO-K1 CHOP-promoter luciferase, tunicamycin-induced, 15-18 h; inhibition, % at 10 µM; 220,000 compounds, 3.8% hits;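 active means compounds that reduced the stress-induced luciferase reporter signal by more than about 70% of percent inhibition, limit read from the data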
Jurkat NFkB inh = lowers PMA/ionomycin-induced NF-kB signal in Jurkat cells; PMA/ionomycin-induced NF-kB luciferase reporter, luminescence; inhibition, % at 4 µM; 330,000 compounds, 0.53% hits; in the data active means inhibition above about 50%
Large screens that a line does not name were inactive.

Cc1cc2c(cc1C)CSC(c1ccccc1OC(=O)C(C)C)SC2	CHOP inhibitor 72
Nc1ccc(C23CC4CC(CC(C4)C2)C3)cc1	CHOP inhibitor 75
O=S(=O)(NCCNC/C=C/c1ccc(Br)cc1)c1cccc2cnccc12	CHOP inhibitor 95 (no result: CHOP UPR activ, UPR XBP1 act, 697 NFkB inh, Gli-Sufu antag, Jurkat NFkB inh)
CSc1ncc(C(=O)Nc2cccnc2)c(C(F)(F)F)n1	none (no result: CHOP inhibitor)
Cc1nnc(SCC(=O)Nc2ccc(-c3nc4ccccc4s3)cc2)s1	CHOP inhibitor 86 (no result: CHOP UPR activ, UPR XBP1 act, 697 NFkB inh, Jurkat NFkB inh)
CCOC(=O)C1=C(Cn2cnc3ccccc32)NC(=O)NC1c1cc(C)ccc1C (centres undefined)	CHOP inhibitor 88.7
NC(=O)CC(NC(=O)c1ccc(Br)cc1)c1ccc(NC2CCCCCC2)c([N+](=O)[O-])c1 (centres undefined)	none (no result: CHOP inhibitor)
Oc1ccc(-c2nccc(-c3ccc(Cl)cc3)n2)cc1	none
COc1ccc(Nc2nc(Cl)nc(Nc3ccc(OC)cc3)n2)cc1	CHOP inhibitor 71
O=C(COC(=O)c1cc(-c2ccc(Cl)s2)nc2ccccc12)NCc1ccco1	CHOP inhibitor 81
O=C(CNc1ccc2ccccc2c1)N/N=C/C=C/c1cccc([N+](=O)[O-])c1	CHOP inhibitor 90
O=c1[nH]c2ccccc2n1CCC1CCCCC1	CHOP inhibitor 86
CCn1c(=O)cc(OCC(=O)N2CCc3ccccc32)c2ccccc21	CHOP inhibitor 85 (no result: CHOP UPR activ, UPR XBP1 act, 697 NFkB inh, Jurkat NFkB inh)
CCc1ccc(NC(=O)Cn2nc(C)n3cccc3c2=O)cc1	none (no result: CHOP inhibitor)
Cn1c(CNc2ccc(Cl)cc2)nc2ccccc21	none
O=S(=O)(c1ccc(SCCO)nc1)N1CCOCC1	none (no result: CHOP inhibitor)
CC1CCCCC1NC(=O)C1CCC(CNS(=O)(=O)c2ccccc2)CC1 (centres undefined)	none (no result: CHOP inhibitor)
CCN(CC(=O)Nc1ccccc1C(F)(F)F)C(=O)c1cc(S(=O)(=O)N2CCCCCC2)ccc1OC	none (no result: CHOP inhibitor)
Cc1cc(C)c(NC(=O)CN2C(=O)CC(C)S(=O)(=O)c3ccccc32)c(C)c1 (centres undefined)	none (no result: CHOP inhibitor)
CN(C)c1nc(Nc2ccc(Cl)cc2)nc(OCC#N)n1	CHOP inhibitor 73
Cc1cc(C(=O)Nc2cnc3ccccc3c2)ccc1[N+](=O)[O-]	none
CC(=O)OCc1c(C(F)(F)F)nn(C)c1Oc1cccc(C(F)(F)F)c1	CHOP inhibitor 75
COc1cc(NC(C)=O)ccc1NC(=O)c1cc2ccccc2o1	none (no result: CHOP inhibitor)
O=C(OCC(=O)c1c[nH]c2ccccc12)c1cc2ccccc2cc1O	CHOP inhibitor 73
CN(C(=O)CSc1nc(C2CC2)n(-c2ccccc2)n1)C1CCS(=O)(=O)C1 (centres undefined)	none (no result: CHOP inhibitor)
NS(=O)(=O)c1ccc(CCNc2ncnc3c2c(-c2ccccc2)cn3-c2ccc(F)cc2)cc1	CHOP inhibitor 75
O=C(O)CSc1ncnc2sc(-c3ccccc3)cc12	none
COc1cccc(NC(=O)CN(C2=NC3CS(=O)(=O)CC3S2)c2cccc(C)c2)c1 (centres undefined)	none (no result: CHOP inhibitor)
NC1=C(Br)C(=O)c2ncccc2C1=O	Gli-Sufu antag 85.3 (no result: CHOP UPR activ, UPR XBP1 act, 697 NFkB inh, CHOP inhibitor, Jurkat NFkB inh)
COc1cc2ccccc2cc1-c1nnc(COc2ccccc2)o1	CHOP inhibitor 82
COC(=O)c1cn(Cc2cc(OC)ccc2OC)cc(F)c1=O	none (no result: CHOP inhibitor)
Cc1ccc(C)c(Cn2nnc3c(=O)[nH]c(C4CCCN(S(=O)(=O)Cc5ccccc5)C4)nc32)c1 (centres undefined)	UPR XBP1 act 103 (no result: CHOP inhibitor)
O=C(Nc1ccc(F)c(F)c1)C1=COCCO1	none (no result: CHOP inhibitor)
COc1ccc(OC)c(/C=N/N(C)c2ccccc2)c1	CHOP inhibitor 72.5
CCOc1ccccc1NC(=O)C1C2CCC(O2)C1C(=O)O (centres undefined)	none (no result: CHOP inhibitor)
CC(=O)c1ccc(N2CCN(S(=O)(=O)c3ccc4c(c3)CC(C)N4C(C)=O)CC2)cc1 (centres undefined)	Gli-Sufu antag 57 (no result: CHOP inhibitor)
COc1cc(/C=C2\CC/C(=C\c3cc(OC)c(OC)c(OC)c3)C2=O)cc(OC)c1OC	none
CCN1CCN(Cc2nnc(-c3ccc(C)cc3)o2)CC1	none (no result: CHOP inhibitor)
CN1CCN(CC(=O)Nc2ccc(Oc3ccccc3)cc2)CC1	none
O=C(COC(=O)Cc1c(Cl)cccc1Cl)Nc1ccc2[nH]c(=O)[nH]c2c1	none (no result: CHOP inhibitor)
O=C(Nc1ccc(C(F)(F)F)cc1Cl)c1ccc(Cn2cc(Br)cn2)o1	CHOP inhibitor 73
CCc1ccccc1NC1c2ccccc2C(=O)N1Cc1ccco1 (centres undefined)	CHOP inhibitor 75
Cc1c(NC(=O)Nc2ccc(Cl)cc2)c(=O)n(-c2ccccc2)n1C	none
COc1ccc(N(C)S(=O)(=O)c2ccc3c(c2)NC(=O)CC(=O)N3)c(OC)c1	none (no result: CHOP inhibitor)
O=C(Oc1cccc(OC(=O)c2ccco2)c1)c1ccco1	none (no result: CHOP inhibitor)
CCOC(=O)c1csc(NC(=O)COc2ccc(Cl)cc2Cl)n1	CHOP inhibitor 71
COc1ccccc1NC(=O)COC(=O)/C=C/c1cccs1	none (no result: CHOP inhibitor)
COc1ccccc1NC(=O)c1oc2ccc(C)cc2c1C	none
CC(/C=N/NC(=O)c1cc(-c2ccc(C)s2)[nH]n1)=C\c1ccccc1	CHOP inhibitor 96
CC(=O)c1cc2c(cc1NC(=O)CN1CCCCCCC1)OCO2	CHOP inhibitor 85
CCCCCCOc1ccc(N2C(=O)CC(N3CCN(CCN=CC4=C(O)CC(C)(C)CC4=O)CC3)C2=O)cc1 (centres undefined)	none
COC(=O)c1cn(NC(=O)CC2CCCCC2)c(=O)c2ccccc12	CHOP inhibitor 72
C[Si](C)(C)n1ccnc1	none (no result: CHOP inhibitor)
CCOC(=O)N1CCN(S(=O)(=O)c2ccc(C(=O)Nc3nc4ccc(F)cc4s3)cc2)CC1	CHOP inhibitor 84
COc1ccc(C(C[N+](=O)[O-])c2c(-c3ccccc3)cc3ccccn23)cc1OC (centres undefined)	CHOP inhibitor 81
Cn1c(-c2cc(Cl)ccc2O)nc2c1c(=O)[nH]c(=O)n2Cc1ccccc1	none
O=C(NCCCN1CCOCC1)c1cc(Cl)ccc1OCc1ccccc1	none (no result: CHOP inhibitor)
Brc1ccc(C2=CC(c3cccs3)n3ncnc3N2)cc1 (centres undefined)	Gli-Sufu antag 98
CCC(C(=O)N1CCC(C(N)=O)CC1)n1nc(C)n2c(cc3occc32)c1=O (centres undefined)	none (no result: CHOP inhibitor)
O=[N+]([O-])c1cc(Cl)cc(/C=N\Nc2ccccn2)c1O	Gli-Sufu antag 57, CHOP inhibitor 93
